Measured values from different studies.
Target: Prostaglandin G/H synthase 1 (PTGS1, Ovis aries, UniProt P05979)
Observed: enzyme activity
Action: inhibitor
Residues used in one study (P05979 25-600): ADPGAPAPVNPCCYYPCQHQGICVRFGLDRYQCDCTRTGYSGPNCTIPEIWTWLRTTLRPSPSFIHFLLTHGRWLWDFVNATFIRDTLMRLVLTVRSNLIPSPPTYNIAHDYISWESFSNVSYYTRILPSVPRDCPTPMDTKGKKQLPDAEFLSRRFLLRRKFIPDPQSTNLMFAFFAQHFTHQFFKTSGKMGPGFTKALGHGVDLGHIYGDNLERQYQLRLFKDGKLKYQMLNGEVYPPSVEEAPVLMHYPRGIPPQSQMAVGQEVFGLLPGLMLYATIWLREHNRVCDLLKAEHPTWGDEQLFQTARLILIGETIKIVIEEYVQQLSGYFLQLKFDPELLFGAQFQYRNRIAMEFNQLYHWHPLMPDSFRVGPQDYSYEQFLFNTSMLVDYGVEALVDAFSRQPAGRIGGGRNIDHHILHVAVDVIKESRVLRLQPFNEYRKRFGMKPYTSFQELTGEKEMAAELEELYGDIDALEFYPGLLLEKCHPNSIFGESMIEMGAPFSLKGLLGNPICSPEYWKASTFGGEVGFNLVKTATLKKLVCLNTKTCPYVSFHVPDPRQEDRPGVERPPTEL

SMILES	assay	IC50
Cc1ccc(-c2nc3ccccc3s2)c(-c2ccc(S(C)(=O)=O)cc2)c1	absorbance	> 100 µM
CC(C(=O)O)c1cccc(C(=O)c2ccccc2)c1 (stereo not drawn)	–	0.05 µM
COc1ccccc1-c1cccc([N+](=O)[O-])c1F	absorbance	9.34 µM
COc1ccc(Nc2c(-c3ccc(S(C)(=O)=O)cc3)nc3c(C)cccn23)cc1	fluorescence	30 µM
O=[N+]([O-])c1cccc(-c2ccccc2F)c1F	absorbance	10.2 µM
Cc1ccc(-c2nn(-c3ccc(S(C)(=O)=O)cc3)cc2/C=N\N=c2/[nH]c(-c3ccc([N+](=O)[O-])cc3)cs2)cc1	–	49.6 µM
CSc1ccc(/C=C2\C=C(CC(=O)NS(=O)(=O)C(F)(F)F)c3cc(F)ccc32)cc1	–	0.7 to 1 µM
CS(=O)(=O)c1ccc(-c2nc3ccccn3c2Nc2ccc(Cl)cc2)cc1	fluorescence	34.3 µM
COc1ccc(-c2nn(-c3ccc(S(C)(=O)=O)cc3)cc2C=N/N=c2\[nH]c(-c3ccc([N+](=O)[O-])cc3)cs2)cc1	–	23.2 µM
COc1ccc(Nc2c(-c3ccc(S(C)(=O)=O)cc3)nc3cc(C)ccn23)cc1	fluorescence	29.7 µM
CS(=O)(=O)c1ccc(-n2cc(/C=N/N=c3\[nH]c(-c4ccc([N+](=O)[O-])cc4)cs3)c(-c3ccc(Br)cc3)n2)cc1	–	24.5 µM
CS(=O)(=O)c1ccc(-c2ncccc2-c2nc3ccccc3s2)cc1	absorbance	> 100 µM
Cc1cccc2nc(-c3ccc(S(C)(=O)=O)cc3)c(Nc3ccc(F)cc3)n12	fluorescence	40.2 µM
Cc1ccc(-c2nc3ccccc3s2)c(-c2ccc(S(N)(=O)=O)cc2)c1	absorbance	> 100 µM
C[C@@H]1O[C@@H](OC[C@H]2O[C@@H](Oc3c(-c4ccc(O)cc4)oc4cc(O)cc(O)c4c3=O)[C@H](O[C@@H]3O[C@H](CO)[C@@H](O)[C@H](O)[C@H]3O)[C@@H](O)[C@@H]2O)[C@H](O)[C@H](O)[C@H]1O	absorbance	12.9 µM
COc1ccccc1-c1ccc([N+](=O)[O-])cc1	absorbance	8.79 µM
O=C(O)CC1=C/C(=C\c2cccc(-c3ccc(F)cc3)n2)c2ccc(F)cc21	–	9.3 µM
COc1ccc(F)c(-c2ccccc2F)c1	absorbance	9.98 µM
Cc1ccc(Nc2c(-c3ccc(S(C)(=O)=O)cc3)nc3c(C)cccn23)cc1	fluorescence	35.6 µM
CSc1ccc(/C=C2\C=C(CC(=O)NS(=O)(=O)c3ccc4ccccc4c3)c3cc(F)ccc32)cc1	–	2 µM
Cc1ccn2c(Nc3ccc(F)cc3)c(-c3ccc(S(C)(=O)=O)cc3)nc2c1	fluorescence	33.6 µM
COc1ccc(-c2nn(-c3ccc(S(C)(=O)=O)cc3)cc2/C=N/N=c2\[nH]c(-c3ccc(Br)cc3)cs2)cc1	–	62.7 µM
Cc1cccn2c(Nc3ccc(Cl)cc3)c(-c3ccc(S(C)(=O)=O)cc3)nc12	fluorescence	29.4 µM
CC(C)Cc1ccc(-c2nn(-c3ccc(S(C)(=O)=O)cc3)cc2/C=N/N=c2\[nH]c(-c3ccc([N+](=O)[O-])cc3)cs2)cc1	–	34.4 µM
